# Measured values taken from ChEMBL document CHEMBL5653631, “A Potent and Selective ULK1 Inhibitor Suppresses Autophagy and Sensitizes Cancer Cells to Nutrient Stress” (iScience, 2018).
# What was measured:
# [1] = target: T1, Serine/threonine-protein kinase ULK1 (Homo sapiens) (UniProt O75385); experiment: Inhibition of ULK1 phosphorylation at Ser15 residue in HEK293 cells incubated for 1 hr by chemiluminescence based immunoblotting analysis; assay type: cell-based; conditions: HEK293T, dose <= 20.0 µM
# T1 sequence (whole entry): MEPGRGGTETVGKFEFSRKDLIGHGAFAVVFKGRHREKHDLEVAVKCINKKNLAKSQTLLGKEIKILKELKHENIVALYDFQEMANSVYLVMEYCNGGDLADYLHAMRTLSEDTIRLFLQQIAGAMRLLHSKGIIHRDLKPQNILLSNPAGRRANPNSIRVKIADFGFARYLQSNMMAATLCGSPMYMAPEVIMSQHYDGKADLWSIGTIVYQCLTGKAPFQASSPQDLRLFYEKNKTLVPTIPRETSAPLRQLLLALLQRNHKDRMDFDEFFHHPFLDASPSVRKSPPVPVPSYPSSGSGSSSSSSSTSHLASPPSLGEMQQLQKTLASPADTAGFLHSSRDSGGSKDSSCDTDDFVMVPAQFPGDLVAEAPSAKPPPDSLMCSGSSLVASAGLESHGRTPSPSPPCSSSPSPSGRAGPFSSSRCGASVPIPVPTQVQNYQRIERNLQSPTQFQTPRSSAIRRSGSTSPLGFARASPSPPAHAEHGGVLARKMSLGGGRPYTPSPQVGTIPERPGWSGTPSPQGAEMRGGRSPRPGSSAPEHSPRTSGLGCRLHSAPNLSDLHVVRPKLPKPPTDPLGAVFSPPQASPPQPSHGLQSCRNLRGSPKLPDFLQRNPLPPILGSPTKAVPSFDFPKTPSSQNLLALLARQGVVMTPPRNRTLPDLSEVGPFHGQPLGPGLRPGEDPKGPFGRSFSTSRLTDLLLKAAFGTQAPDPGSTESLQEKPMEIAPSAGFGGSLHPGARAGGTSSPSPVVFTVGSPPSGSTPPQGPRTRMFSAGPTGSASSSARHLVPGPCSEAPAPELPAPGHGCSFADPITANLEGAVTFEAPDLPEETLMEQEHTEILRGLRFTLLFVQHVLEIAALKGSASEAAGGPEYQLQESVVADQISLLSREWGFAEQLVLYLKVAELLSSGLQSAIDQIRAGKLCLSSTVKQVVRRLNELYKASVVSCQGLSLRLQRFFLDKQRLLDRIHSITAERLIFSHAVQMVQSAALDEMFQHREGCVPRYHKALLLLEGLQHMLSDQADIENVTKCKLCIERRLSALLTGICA
# [2] = target: T2, Serine/threonine-protein kinase ULK2 (Homo sapiens, UniProt Q8IYT8); experiment: Inhibition of human ULK2
# T2 sequence (Q8IYT8 whole entry): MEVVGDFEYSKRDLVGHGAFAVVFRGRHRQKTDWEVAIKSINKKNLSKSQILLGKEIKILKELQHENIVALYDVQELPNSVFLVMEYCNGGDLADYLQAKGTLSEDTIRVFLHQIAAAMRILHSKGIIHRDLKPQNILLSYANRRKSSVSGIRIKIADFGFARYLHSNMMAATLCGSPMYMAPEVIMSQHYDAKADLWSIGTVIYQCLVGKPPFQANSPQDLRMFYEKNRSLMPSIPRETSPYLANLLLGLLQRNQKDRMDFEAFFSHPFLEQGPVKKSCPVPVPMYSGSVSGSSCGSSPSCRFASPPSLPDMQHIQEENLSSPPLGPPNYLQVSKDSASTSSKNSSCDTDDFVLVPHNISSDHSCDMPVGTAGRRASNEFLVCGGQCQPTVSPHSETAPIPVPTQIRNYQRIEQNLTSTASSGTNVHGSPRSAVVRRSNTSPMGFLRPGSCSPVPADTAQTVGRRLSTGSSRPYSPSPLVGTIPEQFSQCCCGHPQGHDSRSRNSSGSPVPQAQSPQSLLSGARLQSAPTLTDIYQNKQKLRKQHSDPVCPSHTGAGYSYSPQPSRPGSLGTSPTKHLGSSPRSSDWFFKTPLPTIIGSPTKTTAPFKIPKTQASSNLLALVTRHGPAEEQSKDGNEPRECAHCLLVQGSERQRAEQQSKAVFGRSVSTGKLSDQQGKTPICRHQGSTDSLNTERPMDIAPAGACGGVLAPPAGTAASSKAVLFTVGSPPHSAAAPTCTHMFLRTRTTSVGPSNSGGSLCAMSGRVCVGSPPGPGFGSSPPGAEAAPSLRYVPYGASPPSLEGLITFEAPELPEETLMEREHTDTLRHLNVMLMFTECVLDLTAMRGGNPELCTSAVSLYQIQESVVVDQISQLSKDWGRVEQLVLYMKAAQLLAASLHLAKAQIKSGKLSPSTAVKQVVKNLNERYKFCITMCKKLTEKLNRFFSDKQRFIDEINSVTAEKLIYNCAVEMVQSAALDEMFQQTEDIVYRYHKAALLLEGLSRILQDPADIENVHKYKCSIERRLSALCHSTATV
# [3] = target: T3, Serine/threonine-protein kinase A-Raf (Homo sapiens) (UniProt P10398); experiment: Inhibition of human recombinant ARAF at 15 nM related to control ULK1
# T3 sequence (whole entry): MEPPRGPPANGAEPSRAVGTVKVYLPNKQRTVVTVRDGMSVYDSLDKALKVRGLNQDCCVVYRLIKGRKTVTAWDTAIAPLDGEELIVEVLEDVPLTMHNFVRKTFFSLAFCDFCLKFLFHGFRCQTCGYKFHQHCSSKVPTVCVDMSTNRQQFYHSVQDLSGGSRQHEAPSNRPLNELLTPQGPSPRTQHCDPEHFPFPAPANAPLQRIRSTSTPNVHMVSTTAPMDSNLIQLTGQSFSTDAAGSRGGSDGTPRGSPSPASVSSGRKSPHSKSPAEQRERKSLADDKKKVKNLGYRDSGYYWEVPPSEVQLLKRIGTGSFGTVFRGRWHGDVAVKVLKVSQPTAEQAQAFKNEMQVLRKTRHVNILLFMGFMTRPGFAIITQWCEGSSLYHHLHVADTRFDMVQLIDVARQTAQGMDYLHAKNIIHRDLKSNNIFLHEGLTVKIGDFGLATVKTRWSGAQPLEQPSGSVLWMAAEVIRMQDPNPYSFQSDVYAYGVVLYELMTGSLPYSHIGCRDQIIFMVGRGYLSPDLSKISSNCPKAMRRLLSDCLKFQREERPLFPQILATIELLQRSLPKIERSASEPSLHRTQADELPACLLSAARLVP
# In short: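 Panel of 327 recombinant human kinases, each assayed in vitro by radiometric activity assay in duplicate at a single inhibitor concentration per compound, chosen with reference to its ULK1 inhibition. Activity remaining was expressed as percent of vehicle control, and percent inhibition was calculated as 100 minus percent activity remaining.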
inhibition [1],IC50 [2] [nM],fold change (FC) [3],SMILES
Dose-Dependent Effect,212,,CNC(=O)c1ccccc1Oc1nc(Nc2cc(OC)c(OC)c(OC)c2)ncc1Br
Dose-Dependent Effect,2.6,0.07,CC(C)[C@H](NC(=O)c1cc(-c2cnn3cc(-c4ccc(OCCN5CCCCC5)cc4)cnc23)cs1)C(F)(F)F
Dose-Dependent Effect,30,,O=C(N[C@@H](C1CC1)C(F)(F)F)c1cc(-c2cnn3cc(-c4ccc(F)cc4)cnc23)cs1
